Results as given in ChEMBL document CHEMBL3399983, “Synthesis and biological activity of novel mono-indole and mono-benzofuran inhibitors of bacterial transcription initiation complex formation” (Bioorg Med Chem, 2015).
Calls of active or inactive are those of the source. The calls are words filed in the database; no cut-off is given here.

How the values were obtained:
[1] = Inhibition of interaction of RNA polymerase beta' subunit CH-region and region 2.2 of RNA polymerase sigma factor RpoD/RNA polymerase sigma factor sigA (unknown origin) at 15 uM […] followed by incubation at room temperature for 1 hr by ELISA method
Bacillus subtilis [2] = experiment: Growth inhibition of Bacillus subtilis 168 at 200 uM incubated for 16 hrs; type: functional; conditions: for inhibition of growth at 200 µM: Bacillus subtilis, 168, 16 h, read-out: GI
Escherichia coli [3] = experiment: Growth inhibition of Escherichia coli DH5[alpha] at 200 uM incubated for 16 hrs; type: functional; conditions: for inhibition of growth at 200 µM: read-out: GI
Outline: (§1)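 E. coli DH5α grown at 37 °C in LB with shaking to OD600 0.6–0.7, then added to wells holding compound diluted from a 50 mM DMSO stock. Plates shaken at 37 °C, with OD600 read every 10 min over 16 h against an LB blank. Growth inhibition expressed as % of the no-inhibitor control.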

Staphylococcus aureus = experiment: Growth inhibition of Staphylococcus aureus at 200 uM incubated for 16 hrs; type: functional; conditions: read-out: GI
Bacillus subtilis [4] = experiment: Growth inhibition of Bacillus subtilis 168 assessed as effect on exponential phase of bacterial growth at 200 uM incubated for 16 hrs; type: functional; conditions: Bacillus subtilis, 168, 16 h; read-out: GI
Escherichia coli [5] = experiment: Growth inhibition of Escherichia coli DH5[alpha] assessed as effect on exponential phase of bacterial growth at 200 uM incubated for 16 hrs; type: functional; conditions: read-out: GI; outline: as §1
Bacillus subtilis [6] = experiment: Growth inhibition of Bacillus subtilis 168 incubated for 16 hrs; type: functional
[7] = Inhibition of interaction of RNA polymerase beta' subunit CH-region and region 2.2 of RNA polymerase sigma factor RpoD/RNA polymerase sigma factor sigA (unknown origin) pre-incubated at 37 degC for 15 mins with enzyme followed by incubation at room temperature for 1 hr by ELISA method
Escherichia coli [8] = experiment: Growth inhibition of Escherichia coli DH5[alpha] incubated for 16 hrs; type: functional; outline: as §1

Structure (SMILES)	inhibition [1]	growth inhibition (GI) (Bacillus subtilis [2])	inhibition of growth at 200 µM (Escherichia coli [3]) [%]	inhibition of growth at 200 µM (Bacillus subtilis [2]) [%]	also measured
COc1cc(OC)c2c(-c3ccc(Cl)cc3)c[nH]c2c1C(=O)C(=O)Nc1ccc(C)cc1	37%	inactive	20	–	–
COc1cc(OC)c2c(-c3ccc(Cl)cc3)c[nH]c2c1C(=O)C(=O)N1CCCC1	inactive	–	23	–	inhibition of growth at 200 µM (Staphylococcus aureus): 60%
COc1cc(OC)c2c(C)c(C(=O)C(=O)N3CCOCC3)[nH]c2c1	33%	–	2	2	–
O=C(C(=O)N1CCOCC1)c1c[nH]c2ccccc12	39%	inactive	4	–	–
COc1cc(OC)c2c(-c3ccccc3)c(C(=O)C(=O)N3CCN(c4ccccn4)CC3)oc2c1	41%	–	10	3	–
COc1cc(OC)c2c(C)c(C(=O)C(=O)N3CCN(C)CC3)[nH]c2c1	44%	inactive	–	–	growth inhibition (GI) (Escherichia coli [3]): inactive
COc1cc(OC)c2c(-c3ccc(Cl)cc3)c[nH]c2c1C(=O)Nc1ccc(C)cc1	–	–	13	13	–
COc1cc(OC)c2c(-c3ccc(Br)cc3)c[nH]c2c1C(=O)NNc1ccccc1	44%	inactive	23	–	–
O=C(C(=O)N1CCCCC1)c1c[nH]c2ccccc12	37%	–	9	12	–
COc1cc(OC)c2c(-c3ccc(Br)cc3)c[nH]c2c1C(=O)C(=O)NNc1ccccc1	34%	–	24	10	–
COc1cc(OC)c2c(C)c(C(=O)C(=O)N3CCN(c4ccccn4)CC3)[nH]c2c1	48%	–	38	14	–
CCOC(=O)CNC(=O)C(=O)c1[nH]c2cc(OC)cc(OC)c2c1-c1ccc(Cl)cc1	42%	inactive	53	–	–
O=C(C(=O)N1CCN(Cc2ccccc2)CC1)c1c[nH]c2ccccc12	21%	–	6	70	–
COc1cc(OC)c2c(-c3ccc(Cl)cc3)c[nH]c2c1C(=O)C(=O)Nc1ccccc1	23%	–	23	26	–
COc1cc(OC)c2c(-c3ccc(Br)cc3)c[nH]c2c1C(=O)C(=O)Nc1ccccc1	34%	–	33	36	–
COc1cc(OC)c2c(C)c(C)[nH]c2c1C(=O)C(=O)N1CCN(c2ccccn2)CC1	27%	–	13	12	–
COc1cc(OC)c2c(-c3ccc(Cl)cc3)c[nH]c2c1C(=O)NNc1ccccc1	60%	inactive	21	–	–
COc1cc(OC)c2c(-c3ccc(Br)cc3)c[nH]c2c1C(=O)C(=O)N1CCCCC1	32%	–	26	14	–
COc1cc(OC)c2c(-c3ccc(Br)cc3)c(C(=O)C(=O)N3CCN(c4ccccn4)CC3)[nH]c2c1	25%	–	38	19	–
COc1cc(OC)c2c(-c3ccc(Br)cc3)c[nH]c2c1C(=O)Nc1ccccc1	49%	–	13	7	–

Structure (SMILES)	inhibition [1]	growth inhibition (GI) (Bacillus subtilis [2])	inhibition of growth at 200 µM (Escherichia coli [3]) [%]	inhibition of growth at 200 µM (Bacillus subtilis [2]) [%]	also measured
COc1cc(OC)c2c(-c3ccc(Br)cc3)c[nH]c2c1C(=O)Nc1ccc(C)cc1	–	–	12	36	–
COc1cc(OC)c2c(C)c(C)[nH]c2c1C(=O)C(=O)N1CCOCC1	7%	–	–	–	inhibition of growth at 200 µM (Bacillus subtilis [4]): 42%; growth inhibition (GI) (Escherichia coli [3]): inactive
COc1cc(OC)c2c(-c3ccc(Cl)cc3)c[nH]c2c1C(=O)C(=O)N1CCCCC1	inactive	inactive	–	–	growth inhibition (GI) (Escherichia coli [3]): inactive
COc1cc(OC)c2c(-c3ccc(Cl)cc3)c[nH]c2c1C(=O)C(=O)N1CCOCC1	inactive	inactive	–	–	inhibition of growth at 200 µM (Escherichia coli [5]): 38%
COc1cc(OC)c2c(C)c(C(=O)C(=O)N3CCCC3)[nH]c2c1	44%	inactive	–	–	growth inhibition (GI) (Escherichia coli [3]): inactive
COc1cc(OC)c2c(-c3ccc(Cl)cc3)c(C(=O)C(=O)N3CCCCC3)[nH]c2c1	inactive	inactive	18	–	–
COc1cc(OC)c2c(-c3ccc(Cl)cc3)c(C(=O)C(=O)N3CCOCC3)[nH]c2c1	27%	–	37	–	inhibition of growth at 200 µM (Bacillus subtilis [4]): 37%
COc1cc(OC)c2c(-c3ccc(Br)cc3)c[nH]c2c1C(=O)C(=O)N1CCN(Cc2ccccc2)CC1	8%	inactive	6	–	–
COc1cc(OC)c2c(-c3ccccc3)c(C(=O)C(=O)N3CCOCC3)oc2c1	29%	–	6	–	GI (Bacillus subtilis [6]): >100 µM; inhibition of growth at 200 µM (Bacillus subtilis [4]): 70%; IC50 [7]: 71.6 µM
COc1cc(OC)c2c(-c3ccc(Br)cc3)c(C(=O)C(=O)N3CCCCC3)[nH]c2c1	39%	–	7	22	–
COc1cc(OC)c2c(-c3ccc(Br)cc3)c(C(=O)C(=O)N3CCCC3)[nH]c2c1	inactive	inactive	–	–	growth inhibition (GI) (Escherichia coli [3]): inactive
COc1cc(OC)c2c(C)c(C(=O)C(=O)N3CCN(Cc4ccccc4)CC3)[nH]c2c1	46%	–	16	7	–
COc1cc(OC)c2c(C)c(C(=O)C(=O)N3CCCCC3)[nH]c2c1	17%	inactive	–	–	growth inhibition (GI) (Escherichia coli [3]): inactive
COc1cc(OC)c2c(-c3ccc(Cl)cc3)c(C(=O)N3CCOCC3)[nH]c2c1	inactive	inactive	42	–	–
COc1cc(OC)c2c(-c3ccc(Br)cc3)c[nH]c2c1C(=O)C(=O)N1CCOCC1	31%	inactive	–	–	inhibition of growth at 200 µM (Escherichia coli [5]): 59%; GI (Escherichia coli [8]): >100 µM; IC50 [7]: 33.9 µM
COc1cc(OC)c2c(-c3ccc(Cl)cc3)c[nH]c2c1C(=O)C(=O)NNc1ccccc1	26%	inactive	20	–	–
COc1cc(OC)c2c(C)c(C)[nH]c2c1C(=O)C(=O)N1CCCCC1	39%	–	24	–	inhibition of growth at 200 µM (Bacillus subtilis [4]): 57%
O=C(C(=O)N1CCN(c2ccccn2)CC1)c1c[nH]c2ccccc12	27%	–	4	10	–
COc1cc(OC)c2c(-c3ccc(Br)cc3)c[nH]c2c1C(=O)C(=O)Nc1ccc(C)cc1	–	inactive	29	–	–
